ChEMBL document CHEMBL4706579, “Novel quinazolinone inhibitors of the Pseudomonas aeruginosa quorum sensing transcriptional regulator PqsR” (Eur J Med Chem, 2020)
Activity calls are given as the source filed them. The rule behind the calls is not given here.

Key:
Pseudomonas aeruginosa = assay: Bactericidal activity against Pseudomonas aeruginosa PAO1 L assessed as inhibition of bacterial growth; type: functional, organism-based
[1] = biological target: T1, Transcriptional regulator MvfR (Pseudomonas aeruginosa PA14, UniProt A0A072ZLE6); assay: Inhibition of PqsR in Pseudomonas aeruginosa PAO1 L harboring mCTX:PpqsA-lux fusion protein measured every 30 mins for 24 hrs by luminescence reporter gene assay
T1 sequence (A0A072ZLE6 whole entry): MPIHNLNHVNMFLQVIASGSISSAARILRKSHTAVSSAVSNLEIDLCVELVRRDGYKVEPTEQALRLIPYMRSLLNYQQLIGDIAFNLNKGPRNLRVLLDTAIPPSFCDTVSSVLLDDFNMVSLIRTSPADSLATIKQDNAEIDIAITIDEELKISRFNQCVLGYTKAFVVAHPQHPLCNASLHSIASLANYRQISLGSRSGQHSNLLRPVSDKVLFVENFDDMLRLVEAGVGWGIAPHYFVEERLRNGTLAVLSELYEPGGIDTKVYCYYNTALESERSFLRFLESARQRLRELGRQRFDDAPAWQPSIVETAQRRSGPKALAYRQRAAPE
In short: (§1)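 Chromosomal mCTX:PpqsA-lux reporter strain grown overnight to OD600 2.0–3.0, diluted in LB to OD600 0.02 and mixed 1:1 with compound in LB. Ten […] serial concentrations, final 31.6 μM to 1 nM, in triplicate. Run at 37 °C for 24 h with OD600 and luminescence read every 30 min. IC50 from log concentration vs RLU/OD600 at the luminescence peak (8–9 h).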

[2] = biological target: T1, Transcriptional regulator MvfR; assay: Inhibition of PqsR in Pseudomonas aeruginosa PA14 harboring mCTX:PpqsA-lux fusion protein measured every 30 mins for 24 hrs by luminescence reporter gene assay; in short: as §1
[3] = biological target: T2, Transcriptional regulator MvfR (Pseudomonas aeruginosa PA14) (UniProt A0A072ZLE6); assay: Inhibition of PqsR in Pseudomonas aeruginosa PA14 harboring mCTX:PpqsA-lux fusion assessed as remaining activity at 10 uM incubated for 24 hrs by spot test relative to control
T2 sequence (whole entry): T1 sequence (A0A072ZLE6 whole entry)
In short: (§2)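 Chromosomal mCTX:PpqsA-lux reporter strain in LB, overnight culture (OD600 2.0–3.0) diluted to OD600 0.02 and mixed 1:1 with compound, final 10 μM, at least triplicate wells. Run at 37 °C for 24 h, with OD600 and luminescence read every 30 min. Luminescence/OD600 taken at the luminescence peak (8–9 h) and normalised to the 0.1% DMSO control (100%).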

[4] = biological target: T2, Transcriptional regulator MvfR (Pseudomonas aeruginosa PA14); assay: Inhibition of PqsR in Pseudomonas aeruginosa PAO1 L harboring mCTX:PpqsA-lux fusion protein assessed as remaining enzyme activity at 10 uM and measured every 30 mins for 24 hrs by spot test relative to control; in short: as §2
[5] = system: Pseudomonas aeruginosa PA14 PqsR; assay: Therapeutic index, ratio of cytotoxicity against human A549 cells to IC50 for inhibition of Pseudomonas aeruginosa PA14 PqsR; type: toxicity, cell-based; details: read-out: TI
[6] = biological target: T2, Transcriptional regulator MvfR (Pseudomonas aeruginosa PA14); assay: Inhibition of Pseudomonas aeruginosa PAO1-L PqsR assessed as reduction in pyocyanin production by measuring pyocyanin level at 3 times IC50 incubated for 16 hrs; design: scale not given: the % may be the effect or the level left
[7] = Solubility of the compound in test buffer at >100 uM; type: physicochemical
A549 = assay: Cytotoxicity against human A549 cells assessed as reduction in cell viability at 0.1 to 100 uM after 16 hrs by Alamar blue assay; type: cell-based; details: a549, 16 h, dose 0.1-100 µM
In short: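 A549 lung epithelial cells kept in DMEM with 10% FBS and 1% penicillin-streptomycin at 37 °C, 5% CO2. Trypsinised at 80% confluence, resuspended in DMEM-F12, seeded at 10,000 cells/well, left 16 h. Compound added (0.1–100 μM), 16 h further incubation. Alamar blue for 5 h, fluorescence ex 510/em 590 nm, normalised to untreated cells.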

[8] = biological target: T2, Transcriptional regulator MvfR (Pseudomonas aeruginosa PA14); assay: Inhibition of PqsR in Pseudomonas aeruginosa PAO1 L harboring mCTX:PpqsA-lux fusion at 10 uM and measured every 30 mins for 24 hrs by spot test; in short: as §2

CCCC(C)c1nc(Cn2cnc3ccc(Cl)cc3c2=O)cs1 (configuration not stated)
Activity (Pseudomonas aeruginosa): inactive | IC50 [1]: 1.11 µM | IC50 [2]: 0.646 µM

CN(CCO)c1ncc(Cn2cnc3ccc(Cl)cc3c2=O)s1
Activity [3]: > 50% | Activity [4]: 101%

O=c1c2cc(Cl)ccc2ncn1Cc1cnc(Cl)s1
Activity [3]: > 50% | Activity [4]: 95%

CCCCCc1nc(Cn2cnc3cc(Cl)ccc3c2=O)cs1
Activity [3]: > 50% | Activity [4]: 106%

N#CCc1nc(Cn2cnc3ccc(Cl)cc3c2=O)cs1
Activity [3]: > 50% | Activity [4]: 104%

CC(C)c1ncc(Cn2cnc3ccc(Cl)cc3c2=O)s1
Activity [3]: > 50% | Activity [4]: 65%

CC(C)CCc1nc(Cn2cnc3ccc(Cl)cc3c2=O)cs1
Activity (Pseudomonas aeruginosa): inactive | IC50 [1]: 1.36 µM | IC50 [2]: 0.683 µM

CCCCCCc1nc(Cn2cnc3ccc(Cl)cc3c2=O)cs1
Activity (Pseudomonas aeruginosa): inactive | selectivity ratio [5]: > 377 | Activity [6]: 36% | solubility [7]: Insoluble | IC50 [1]: 0.298 µM | IC50 [2]: 0.265 µM | Activity (A549): Non-Toxic

CC(C)c1noc(Cn2cnc3ccc(Cl)cc3c2=O)n1
inhibition [8]: inactive

CC(C)(C)c1nc(Cn2cnc3cc(Cl)ccc3c2=O)cs1
Activity [3]: > 50% | Activity (Pseudomonas aeruginosa): inactive | IC50 [1]: 2.94 µM

CCc1nc(Cn2cnc3ccc(Cl)cc3c2=O)cs1
Activity [3]: > 50% | Activity [4]: 79%

CC(C)c1nc(Cn2cnc3cc(F)ccc3c2=O)cs1
IC50 [1]: 13.2 µM

O=c1c2cc(Cl)ccc2ncn1Cc1csc(/C=C/c2ccco2)n1
Activity (Pseudomonas aeruginosa): inactive | IC50 [1]: 2.05 µM | IC50 [2]: 2.92 µM

CC(C)(C)c1nc(Cn2cnc3ccc(Cl)cc3c2=O)cs1
Activity (Pseudomonas aeruginosa): inactive | IC50 [1]: 0.397 µM | IC50 [2]: 0.65 µM

CCC(C)Cc1nc(Cn2cnc3ccc(Cl)cc3c2=O)cs1 (configuration not stated)
Activity (Pseudomonas aeruginosa): inactive | IC50 [1]: 1.57 µM | IC50 [2]: 0.639 µM

O=c1c2cc(Cl)ccc2ncn1Cc1cnc(NC2CCCCC2)s1
Activity [3]: > 50% | Activity [4]: 83%

COCCNc1ncc(Cn2cnc3ccc(Cl)cc3c2=O)s1
Activity [3]: > 50% | Activity [4]: 85%

CC1CCN(c2ncc(Cn3cnc4ccc(Cl)cc4c3=O)s2)CC1
Activity [3]: > 50% | Activity [4]: 72%

O=c1c2cc(Cl)ccc2ncn1Cc1csc(-c2ccc([N+](=O)[O-])cc2)n1
Activity [3]: > 50% | Activity [4]: 89%

O=c1c2cc(Cl)ccc2ncn1Cc1csc(-c2ccccc2)n1
Activity (Pseudomonas aeruginosa): inactive | IC50 [1]: 0.244 µM | IC50 [2]: 0.123 µM

O=c1c2cc(Cl)ccc2ncn1Cc1csc(-c2ccco2)n1
Activity (Pseudomonas aeruginosa): inactive | IC50 [1]: 1.33 µM | IC50 [2]: 1.31 µM

Cc1nc(Cn2cnc3ccc(Cl)cc3c2=O)cs1
Activity [3]: > 50% | Activity [4]: 83%

CC(C)c1nc(Cn2cnc3ccc(Cl)cc3c2=O)cs1
Activity (Pseudomonas aeruginosa): inactive | IC50 [1]: 1.05 µM | IC50 [2]: 1.58 µM

CCCCc1nc(Cn2cnc3ccc(Cl)cc3c2=O)cs1
Activity (Pseudomonas aeruginosa): inactive | IC50 [1]: 1.56 µM | IC50 [2]: 1.72 µM

O=c1c2cc(Cl)ccc2ncn1Cc1csc(C(F)(F)F)n1
Activity [3]: > 50% | Activity [4]: 52%

CCCCCc1nc(Cn2cnc3ccc(Cl)cc3c2=O)cs1
Activity (Pseudomonas aeruginosa): inactive | selectivity ratio [5]: > 292 | Activity [6]: 23% | solubility [7]: Insoluble | IC50 [1]: 0.313 µM | IC50 [2]: 0.342 µM | Activity (A549): Non-Toxic

CC(C)Cc1nc(Cn2cnc3ccc(Cl)cc3c2=O)cs1
Activity (Pseudomonas aeruginosa): inactive | IC50 [1]: 1.22 µM | IC50 [2]: 1.33 µM

CCCCNc1ncc(Cn2cnc3ccc(Cl)cc3c2=O)s1
Activity [3]: > 50% | Activity [4]: 67%

COCCNc1nc(Cn2cnc3ccc(Cl)cc3c2=O)cs1
Activity [3]: > 50% | Activity [4]: 85%

NC(N)=Nc1nc(Cn2cnc3ccc(Cl)cc3c2=O)cs1
Activity [3]: > 50% | Activity [4]: 108%

CCCCNc1nc(Cn2cnc3ccc(Cl)cc3c2=O)cs1
Activity [3]: > 50% | Activity (Pseudomonas aeruginosa): inactive | IC50 [1]: 3.54 µM
